Results taken from ChEMBL document CHEMBL1806443, “Novel imidazo[4,5-b]pyridine and triaza-benzo[c]fluorene derivatives: synthesis, antiproliferative activity and DNA binding studies” (Eur J Med Chem, 2011).
Calls of active or inactive are those of the source. No cut-off for these calls is given here.

What was measured:
WI-38 [1] = assay: Antiproliferative activity against human WI38 cells after 72 hrs by MTT assay; type: cell-based; conditions: Homo sapiens, WI-38, 72 h
Summary of the method: (§1)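 Monolayer cells in DMEM with 10% FBS, 2 mM L-glutamine, penicillin and streptomycin at 37 °C, 5% CO2. Seeded at 3000-6000 cells/well by doubling time on day 0. Five 10-fold dilutions (0.01–100 µM) were added and incubated 72 h. MTT read-out, converted to percentage growth. IC50 by linear regression between bracketing concentrations. Quadruplicate points, three independent experiments, ANOVA/Tukey p<0.05.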

MIA PaCa-2 [2] = assay: Antiproliferative activity against human MIAPaCa2 cells after 72 hrs by MTT assay; type: functional, cell-based; conditions: Homo sapiens, MIA PaCa-2, 72 h; summary of the method: as §1
SW-620 [3] = assay: Antiproliferative activity against human SW620 cells after 72 hrs by MTT assay; type: functional, cell-based; conditions: Homo sapiens, SW-620, 72 h; summary of the method: as §1
HEp-2 [4] = assay: Antiproliferative activity against human Hep2 cells after 72 hrs by MTT assay; type: functional, cell-based; conditions: Homo sapiens, HEp-2, 72 h; summary of the method: as §1
SK-BR-3 [5] = assay: Antiproliferative activity against human SKBR3 cells after 72 hrs by MTT assay; type: functional, cell-based; conditions: Homo sapiens, SK-BR-3, 72 h; summary of the method: as §1
MCF7 [6] = assay: Antiproliferative activity against human MCF7 cells after 72 hrs by MTT assay; type: functional, cell-based; conditions: Homo sapiens, MCF7, 72 h; summary of the method: as §1
HeLa [7] = assay: Antiproliferative activity against human HeLa cells after 72 hrs by MTT assay; type: functional, cell-based; conditions: Homo sapiens, HeLa, 72 h; summary of the method: as §1
WI-38 [8] = assay: Antiproliferative activity against human WI38 cells at 0.1 to 10 uM after 72 hrs by MTT assay; type: cell-based; conditions: wi-38, 72 h; summary of the method: as §1
MIA PaCa-2 [9] = assay: Antiproliferative activity against human MIAPaCa2 cells at 0.1 to 10 uM after 72 hrs by MTT assay; type: functional, cell-based; summary of the method: as §1
SK-BR-3 [10] = assay: Antiproliferative activity against human SKBR3 cells at 0.1 to 10 uM after 72 hrs by MTT assay; type: functional, cell-based; summary of the method: as §1
SW-620 [11] = assay: Antiproliferative activity against human SW620 cells at 0.1 to 10 uM after 72 hrs by MTT assay; type: functional, cell-based; summary of the method: as §1
HEp-2 [12] = assay: Antiproliferative activity against human Hep2 cells at 0.1 to 10 uM after 72 hrs by MTT assay; type: functional, cell-based; summary of the method: as §1
MCF7 [13] = assay: Antiproliferative activity against human MCF7 cells at 0.1 to 10 uM after 72 hrs by MTT assay; type: functional, cell-based; summary of the method: as §1
HeLa [14] = assay: Antiproliferative activity against human HeLa cells at 0.1 to 10 uM after 72 hrs by MTT assay; type: functional, cell-based; summary of the method: as §1
WI-38 [15] = assay: Cytostatic activity against human WI38 cells at 1 to 10 uM after 72 hrs by MTT assay; type: ADME, cell-based; conditions: wi-38, 72 h
Summary of the method: (§2)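 Monolayers in DMEM with 10% FBS, 2 mM L-glutamine, penicillin and streptomycin (37 °C, 5% CO2) were seeded at 3000–6000 cells/well on day 0. Five 10-fold dilutions (0.01–100 µM) were added, followed by 72-h incubation and MTT read-out. Absorbances were converted to percentage growth by the NIH formulae. Each point was run in quadruplicate in three experiments; ANOVA with Tukey test.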

SW-620 [16] = assay: Cytostatic activity against human SW620 cells at 1 to 10 uM after 72 hrs by MTT assay; type: functional, cell-based; summary of the method: as §2
MIA PaCa-2 [17] = assay: Cytostatic activity against human MIAPaCa2 cells at 1 to 10 uM after 72 hrs by MTT assay; type: functional, cell-based; summary of the method: as §2
SK-BR-3 [18] = assay: Cytostatic activity against human SKBR3 cells at 1 to 10 uM after 72 hrs by MTT assay; type: functional, cell-based; summary of the method: as §2
HEp-2 [19] = assay: Cytostatic activity against human Hep2 cells at 1 to 10 uM after 72 hrs by MTT assay; type: functional, cell-based; summary of the method: as §2
MCF7 [20] = assay: Cytostatic activity against human MCF7 cells at 1 to 10 uM after 72 hrs by MTT assay; type: functional, cell-based; summary of the method: as §2
HeLa [21] = assay: Cytostatic activity against human HeLa cells at 1 to 10 uM after 72 hrs by MTT assay; type: functional, cell-based; summary of the method: as §2
Nucleic Acid [22] = assay: Binding affinity to calf thymus DNA assessed as change in melting temperature at compound to polynucleotide ratio of 0.5 by UV-VIS spectroscopic analysis; type: nucleic-acid assay; conditions: Bos taurus
Summary of the method: (§3)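 ct-DNA alone or with compound at set r = [compound]/[polynucleotide], in cacodylate buffer pH 7.0, I = 0.05 mol dm^-3. Absorbance at 260 nm followed against temperature, ligand absorbance subtracted, curves normalized. Tm is the transition midpoint, from the first-derivative maximum or by tangent method. ΔTm = Tm(complex) − Tm(free DNA), mean of ≥2 runs, error ±0.5 °C.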

Nucleic Acid [23] = assay: Binding affinity to calf thymus DNA assessed as change in melting temperature at compound to polynucleotide ratio of 0.3 by UV-VIS spectroscopic analysis; type: nucleic-acid assay; conditions: Bos taurus; summary of the method: as §3
Nucleic Acid [24] = assay: Binding affinity to calf thymus DNA assessed as change in melting temperature at compound to polynucleotide ratio of 0.2 by UV-VIS spectroscopic analysis; type: nucleic-acid assay; conditions: Bos taurus; summary of the method: as §3
Nucleic Acid [25] = assay: Binding affinity to calf thymus DNA assessed as change in melting temperature at compound to polynucleotide ratio of 0.1 by UV-VIS spectroscopic analysis; type: nucleic-acid assay; conditions: Bos taurus; summary of the method: as §3
Nucleic Acid [26] = assay: Binding affinity to calf thymus DNA assessed as appearance of weak positive CD band at compound to DNA ratio of > 0.3 and 350 to 400 nm wavelength by circular dichroism spectroscopy; type: nucleic-acid assay; conditions: Bos taurus
Summary of the method: (§4)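 CD spectra of ct-DNA (1.0 × 10^-5 mol dm^-3, as phosphate) titrated with compound at 25 °C. Sodium cacodylate buffer pH 7.0, I = 0.05 mol dm^-3, 1 cm quartz cuvette. DNA band (~274–275 nm) and induced bands above 300 nm followed versus r = [compound]/[ct-DNA].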

Nucleic Acid [27] = assay: Binding affinity to calf thymus DNA assessed as fluorescence quenching at compound to DNA ratio of 0.20 by fluorimetric titrations; type: nucleic-acid assay; conditions: Bos taurus
Summary of the method: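 Fluorimetric titration: portions of ct-DNA (sonicated, filtered, concentration as phosphate) added to compound in cacodylate buffer pH 7.0, I = 0.05 mol dm^-3. Emission 350–600 nm, sample absorbance <0.05 at excitation, mostly DNA excess (r < 0.1). Ks and n = [bound compound]/[DNA phosphate] by non-linear least-squares Scatchard fitting.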

Nucleic Acid [28] = assay: Binding affinity to calf thymus DNA assessed as hypochromic changes at 360 nm wavelength by UV-Vis spectrophotometric titrations; type: nucleic-acid assay; conditions: Bos taurus
Summary of the method: (§5)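 UV/Vis titration: aliquots of ct-DNA (concentration as phosphate) added to compound solution in sodium cacodylate buffer pH 7.0, I = 0.05 mol dm^-3, 1 cm quartz cuvettes. Hypochromism followed at band maxima. Compound absorbance linear up to 2.0 × 10^-5 mol dm^-3. Binding data fitted by the Scatchard equation.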

Nucleic Acid [29] = assay: Binding affinity to calf thymus DNA assessed as hypochromic changes at 342 nm wavelength by UV-Vis spectrophotometric titrations; type: nucleic-acid assay; conditions: Bos taurus; summary of the method: as §5
Nucleic Acid [30] = assay: Binding affinity to calf thymus DNA assessed as hypochromic changes at 327 nm wavelength by UV-Vis spectrophotometric titrations; type: nucleic-acid assay; conditions: Bos taurus; summary of the method: as §5
Nucleic Acid [31] = assay: Binding affinity to calf thymus DNA assessed as appearance of weak, negative CD band at 325 nm wavelength by circular dichroism spectroscopy; type: nucleic-acid assay; conditions: Bos taurus; summary of the method: as §4
Nucleic Acid [32] = assay: Binding affinity to calf thymus DNA assessed as hypochromic changes at 330 nm wavelength by UV-Vis spectrophotometric titrations; type: nucleic-acid assay; conditions: Bos taurus; summary of the method: as §5
Nucleic Acid [33] = assay: Binding affinity to calf thymus DNA assessed as hypochromic changes at 343 nm wavelength by UV-Vis spectrophotometric titrations; type: nucleic-acid assay; conditions: Bos taurus; summary of the method: as §5
Nucleic Acid [34] = assay: Binding affinity to calf thymus DNA assessed as appearance of weak, negative induced CD band at > 300 nm wavelength by circular dichroism spectroscopy; type: nucleic-acid assay; conditions: Bos taurus; summary of the method: as §4
Nucleic Acid [35] = assay: Binding affinity to calf thymus DNA assessed as UV/Vis spectral change at compound to DNA ratio of 0.24 by UV/Vis titrations; conditions: Bos taurus

Row | IC50 (MIA PaCa-2 [2]) [µM] | IC50 (SW-620 [3]) [µM] | IC50 (SK-BR-3 [5]) [µM] | IC50 (MCF7 [6]) [µM] | IC50 (HeLa [7]) [µM] | ΔTm (Nucleic Acid [22]) [°C] | ΔTm (Nucleic Acid [23]) [°C] | ΔTm (Nucleic Acid [24]) [°C] | ΔTm (Nucleic Acid [25]) [°C] | Compound | IC50 (WI-38 [1]) [µM] | IC50 (HEp-2 [4]) [µM] | Activity (WI-38 [15]) | Activity (SW-620 [16]) | Activity (MIA PaCa-2 [17]) | Activity (SK-BR-3 [18]) | Activity (HEp-2 [19]) | Activity (MCF7 [20]) | Activity (HeLa [21]) | other results
1 | 4.74 | 3.67 | 5.52 | 8.43 | 1.1 |  |  |  |  | Brc1cnc2nc3ccc4ccc(C5=NCCN5)cc4n3c2c1.Cl | 3.71 | 4.01 | Toxic | Active | Active | Active | Active | Active | Active | Activity (WI-38 [8]): Toxic; Activity (MIA PaCa-2 [9]): Active; Activity (SK-BR-3 [10]): Active; Activity (SW-620 [11]): Active; Activity (HEp-2 [12]): Active; Activity (MCF7 [13]): Active; Activity (HeLa [14]): Active
2 | 8.56 | 14.8 | 3.51 | 7.56 | 7.52 | 6.1 | 4.25 | 2.6 | 1.6 | C[n+]1cccc2c1nc1ccc3ccccc3n12.[I-] | 6.27 | 13.2 | Toxic | Active | Active | Active | Active | Active | Active | Activity (Nucleic Acid [26]): Active; log Ks (Nucleic Acid [27]): 4.9; Activity (Nucleic Acid [28]): 38%; Activity (Nucleic Acid [29]): 37%; Activity (Nucleic Acid [30]): 28%; Activity (Nucleic Acid [31]): Active
3 | 8.17 | 7.11 | 4.31 | 7.82 | 2.88 |  |  |  |  | N#Cc1ccc(/C=C/c2nc3ncc(Br)cc3[nH]2)cc1 | 6.76 | 5.69 | Toxic | Active | Active | Active | Active | Active | Active | 
4 |  |  |  |  |  | 1.3 | 0.2 | 1.4 | 0.7 | Nc1ccc2c(ccc3nc4ncccc4n32)c1 |  |  |  | Active | Active | Active | Active | Active | Active | Activity (Nucleic Acid [32]): 26%; Activity (Nucleic Acid [33]): 18%; Activity (Nucleic Acid [34]): inactive; log Ks (Nucleic Acid [35]): 4.6
5 | 59.1 | 50.9 | 5.79 | 25.6 | 31.6 |  |  |  |  | Clc1ccccc1/C=C/c1nc2ncccc2[nH]1 | > 100 | 29.3 | Toxic | Active | Active | Active | Active | Active | Active | 
